Source: PubChem (several laboratories)
Shown are actives, neighbours in structure and some others; about 6.4% of the full set was active somewhere.
Jurkat tox 60K: cytotoxicity toward Jurkat cells; actives 1.2% (n = 56,000); Jurkat E6.1 viability, ATP luminescence, 48 h; inhibition, % at 4 µM; AID 463;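 active = inhibition above the mean inhibition of all tested compounds plus 3 SD, cut at about 28% in these data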
HUVEC prolif 384: inhibitors of human endothelial cell proliferation; viability, % at 10 µM (by protocol); AID 648; HUVEC proliferation, CellTiter-Glo luminescence, 72 h; active compounds read low; actives 1.1% (n = 86,000);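 active = viability at or below 30%; inactive = viability above 30%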
Ecoli WT expand: E. coli BW25113 growth inhibition, expanded screen; OD600 absorbance; growth inhibition, % at 100 µM; actives 0.15% (n = 98,000); AID 710;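 active = growth inhibition above about 50% at one test dose, limit read from the data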;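 also: growth measured after 20 h incubation at 37 °C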
H69AR growth 86K: blocks growth of human H69AR lung tumor cells; H69AR lung tumor viability, ATP luminescence, 72 h; active compounds read low; viability, % at 10 µM; actives 6% (n = 85,000); AID 598;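 active = viability at or below 40%; inactive = viability above 40%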;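 also: multidrug resistant small cell line overexpressing MRP-1 efflux transporter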
Fibroblast inh: blocks proliferation of human lung fibroblasts; viability, % at 10 µM; actives 1.1% (n = 85,000); LL 47 human lung fibroblast viability, ATP luminescence; active compounds read low;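 active = viability at or below 50% in the single dose screen; inactive = viability above 50%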;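 also: compound exposure lasted 72 h before the ATP readout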
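Test system: LL 47 human lung fibroblasts / Quantity: 1,150 cells in each well / Medium: IMEM growth medium with 15% fetal bovine serum / Incubation: 72 h compound exposure at 37 °C after overnight plating / Detection: CellTiter-Glo luminescence measuring cellular ATP / Read-out: % viability versus median cells-only luminescence / Benchmarks: cell-only wells, no compound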
Ecoli tolC: blocks growth of E. coli BW25113 tolC mutant; AID 573; actives 2.2% (n = 65,000); OD615; growth inhibition, % at 10 µM (by protocol);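 active = growth inhibition at or above a cutoff equal to the mean over every tested compound plus 3 SD, cut at about 60% in these data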;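 also: growth measured after 20 h incubation at 37 °C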
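Test system: E. coli BW25113 ΔtolC::kan bacteria | Medium: Kanamycin-containing LB broth (50 µg/mL) | Dosing: One dose of 10 µM final | Times: 20 h incubation with compound, 37 °C | Detection: Optical density read at 615 nm | Read-out basis: Percent growth inhibition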
Of the large screens only hits and unclear results are named; the others gave an inactive call.

COC(=O)Cc1c[nH]c2cccc(OCC(O)CN(Cc3ccc([N+](=O)[O-])cc3)C(C)(C)C)c12 (centres undefined)	H69AR growth 86K 40 (no result: Jurkat tox 60K, Ecoli tolC)
N#CC(c1nc2ccccc2nc1N1CCCCC1)S(=O)(=O)c1ccc(Cl)cc1 (centres undefined)	Ecoli tolC 89 (no result: Ecoli WT expand)
Cc1ccc2c(c1)c(C)c(C)n2CC(O)Cn1nc(C)c(Br)c1C (centres undefined)	Ecoli tolC 81.7 (no result: HUVEC prolif 384, H69AR growth 86K, Fibroblast inh)
c1ccc(-c2nc(N3CCCCCC3)c3ccccc3n2)nc1	Jurkat tox 60K 72, H69AR growth 86K 7.6, Fibroblast inh 37, Ecoli tolC 100
CCCCN1C(=O)NC2NC(=O)NC21 (centres undefined)	none (no result: Jurkat tox 60K, Ecoli WT expand, Ecoli tolC)
O=C(Nc1nc(-c2ccc(S(=O)(=O)N3CCCC3)cc2)cs1)c1ccco1	none
CCCCCC1CC(CC(=O)O)C(=O)O1 (centres undefined)	none
CSc1cccc(NC(=O)C2CCCN(S(=O)(=O)c3ccc(F)cc3)C2)c1 (centres undefined)	H69AR growth 86K 21
COc1cc(NC(=O)c2cc(-n3cnnc3)ccc2Cl)cc(OC)c1	none
CC(C)CCNC(=O)C(c1ccncc1)N(Cc1cccs1)C(=O)Cn1nnc(-c2ccc(F)cc2)n1 (centres undefined)	H69AR growth 86K 40 (no result: Jurkat tox 60K, Ecoli WT expand, Ecoli tolC)
CCOC(=O)CSC1=C(C#N)C(c2ccc(C)cc2)C(C(=O)OC)C(=O)N1 (centres undefined)	none (no result: Jurkat tox 60K)
Cc1cc(C)c2[nH]c(=O)c(C(c3nnnn3CC3CCCO3)N3CCCC(C)C3)cc2c1 (centres undefined)	Ecoli tolC 62.1
Cn1c(=O)[nH]c(=O)c2c1nc(CN1CCN(c3cccc(Cl)c3)CC1)n2Cc1ccccc1Cl	H69AR growth 86K 12
CCn1c(SCC(=O)Nc2nc(C)c(C)s2)nnc1-c1cccs1	none (no result: Jurkat tox 60K, Ecoli WT expand, Ecoli tolC)
CCn1c(Cn2nnc(-c3ccccc3)n2)nnc1SCC(=O)Nc1ccc(N(C)C)cc1	none
C#CCN1C(=O)C(O)(CC(=O)c2ccc(OC)c(OC)c2)c2ccccc21 (centres undefined)	none
CCCCCCNC(=O)c1c(O)c2cccc3c2n(c1=O)CCC3	none
Cc1ccc(OC(=S)Nc2ccc(F)cc2)cc1	none (no result: Jurkat tox 60K, Ecoli WT expand, Ecoli tolC)
CCN1CCN(c2nc(-c3ccccn3)nc3ccccc23)CC1	none (no result: Jurkat tox 60K, Ecoli tolC)
CC1CCC(C(C)C)C2=C1C(C#N)(C#N)C(C#N)(C#N)C(c1ccccc1)N2 (centres undefined)	HUVEC prolif 384 27.9, H69AR growth 86K 0.0, Fibroblast inh 32.4 (no result: Jurkat tox 60K, Ecoli tolC)
CCN1CCN(c2ncc(C(=O)N3CCCc4ccccc43)c3ccccc23)CC1	none
O=C(Nc1cccc(Cl)c1)C1CCCN(S(=O)(=O)c2ccc(F)cc2)C1 (centres undefined)	H69AR growth 86K 29 (no result: Jurkat tox 60K, Ecoli tolC)
O=C(COc1ccc(Br)cc1)Nc1ccc(-c2nnc(-c3ccco3)o2)cc1	none
CC(=O)Nc1ccc(S(=O)(=O)CCC(=O)O)cc1	none (no result: Jurkat tox 60K, Ecoli WT expand, Ecoli tolC)
CC(=O)N(Cc1cccnc1)Cc1cc2ccccc2[nH]c1=O	none
COC(=O)C1=C(C)OC(N)=C(C#N)C1c1c(C)nn(-c2ccccc2)c1Cl (centres undefined)	H69AR growth 86K 39 (no result: Jurkat tox 60K)
Cc1cccc2cc(CN(Cc3ccco3)S(=O)(=O)c3ccc4c(c3)OCCO4)c(=O)[nH]c12	none
Cc1ccc(OC(=S)Nc2ccc(O)cc2)cc1	H69AR growth 86K 15 (no result: Jurkat tox 60K, Ecoli WT expand, Ecoli tolC)
CN(C)S(=O)(=O)c1ccc(N2CCCC2)c(C(=O)NCc2cccc(C(F)(F)F)c2)c1	none (no result: Jurkat tox 60K, HUVEC prolif 384, H69AR growth 86K, Fibroblast inh, Ecoli tolC)
CC(=O)Nc1ccc(S(=O)(=O)NC2=C(N3CCN(Cc4ccccc4)CC3)C(=O)c3ccccc3C2=O)cc1	HUVEC prolif 384 7.0, H69AR growth 86K 31 (no result: Jurkat tox 60K, Ecoli tolC)
COCCCNC(=O)CCCOc1ccccc1	none
Cc1ccc(NC(=O)c2cc(N3CCOCC3)nc3ccccc23)cc1	H69AR growth 86K 33 (no result: Jurkat tox 60K)
Cc1cc(=O)oc(C)c1C(=O)N1CCc2c([nH]c3ccccc23)C1C(C)C (centres undefined)	none
COc1ccccc1OCCSc1nnnn1-c1ccc(C)cc1	Ecoli tolC 65
OCCn1c(-c2ccc3c(c2)OCO3)csc1=Nc1ccccc1	Ecoli tolC 75.7
CCN(CC)CCNC(=O)c1c(O)c2cccc3c2n(c1=O)CCC3	H69AR growth 86K 30.7
Cc1cc(C)nc(NC(=O)/C=C/c2ccccc2Cl)n1	none (no result: Jurkat tox 60K, HUVEC prolif 384, H69AR growth 86K, Fibroblast inh, Ecoli tolC)
Cc1nc(S(=O)(=O)NC2CCCCC2)c(C#N)c(C)c1Cl	none
CN(CCNC(=O)c1cc2c(=O)n(C)c3ccccc3c2n1C)Cc1ccccc1	H69AR growth 86K 37
